Test results from ChEMBL document CHEMBL1124483 (J Med Chem, 1989).

Experiment: Lethal dose of the compound, when administered intraperitoneally in mice
Format: toxicity, organism-based
Conditions: mouse, in vivo, ip
In short: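 Male Swiss Webster mice (15–20 g), five per dose level, at least four dose levels, given ip injection (0.10 mL/10 g) in normal saline or saline/phosphate-buffered saline, with EtOH up to 2.5% final for some; solvent-only control group.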

Compound | LD50
CC(C)(C)[C@H]1CC[C@@H](O)[C@H](N2CCC(c3ccccc3)CC2)C1 | 5.7 µmol/kg
OC1CCCC1N1CCC(c2ccccc2)CC1 (stereo not given) | > 200 µmol/kg
CC(=O)Nc1cccc2c1CC(N1CCC(c3ccccc3)CC1)C(O)C2 (stereo not given) | 1.7 µmol/kg
OC1CCCCC1N1CCC(Cc2ccccc2)CC1 (stereo not given) | > 180 µmol/kg
OC1Cc2ccccc2CC1N1CCC(c2ccccc2)CC1 (stereo not given) | 1.2 µmol/kg
CC1(O)CCCC[C@H]1N1CCC(c2ccccc2)CC1 (stereo not given in full) | > 180 µmol/kg
OC1CCCCC1N1CC=C(c2ccc(Cl)cc2)CC1 (stereo not given) | > 340 µmol/kg
O[C@H]1CCCC[C@@H]1N1CCC(c2ccccc2)CC1 | > 190 µmol/kg
CO[C@H]1CCC[C@@H](N2CCC(c3ccccc3)CC2)[C@@H]1O | 240 µmol/kg
C[N+]1(C2CCCCC2O)CCC(c2ccccc2)CC1 (stereo not given) | > 180 µmol/kg
CCC(O)CN1CCC(c2ccccc2)CC1 (stereo not given) | 300 µmol/kg
OC1CC2CCCCC2CC1N1CCC(c2ccccc2)CC1 (racemic) | 2 µmol/kg
OC1CCCCC1N1CCC(c2ccccc2)CC1 (racemic) | 16 µmol/kg
COc1ccccc1N1CCN(C2CC3CCCCC3CC2O)CC1 (racemic; 68) | 12 µmol/kg
O[C@@H]1CCCC[C@H]1N1CCC(c2ccccc2)CC1 [VESAMICOL] | 12 µmol/kg
